Test results published in ChEMBL document CHEMBL2375359, “Synthesis and antibacterial evaluation of novel pleuromutilin derivatives” (2013).
In brackets after ≈: the same amount, converted by molar mass.

Key:
Assay type in all cases: functional
[1] = system: Escherichia coli; test: Antibacterial activity against Escherichia coli after 48 hrs by agar dilution method
In short: (§1)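 Agar dilution per NCCLS on clinical isolates. 2-fold serial dilutions of compound (2 mL) mixed into 18 mL hot Mueller-Hinton agar. Inoculum from blood slants, adjusted to approx. 10⁵–10⁶ cfu/mL in sterile 0.90% NaCl, then spotted onto the plates. Incubated 36.5 °C, 48 h. MIC is the lowest concentration giving complete growth inhibition. Run in triplicate at pH 7.40.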

[2] = system: Staphylococcus epidermidis; test: Antibacterial activity against methicillin-resistant Staphylococcus epidermidis at 80 ug/ml after 24 hrs by Oxford cup assay; conditions: read-out: IZ
In short: (§2)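 Oxford cup diffusion: clinical isolate inoculum in 0.9% saline set by McFarland standard, spread evenly on nutrient agar. Cups placed equidistant on the surface and filled with compound solutions prepared as for the agar dilution test, at several concentrations. Inhibition zone measured after 24 h at 37 °C.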

[3] = system: Staphylococcus epidermidis; test: Antibacterial activity against methicillin-resistant Staphylococcus epidermidis at 160 ug/ml after 24 hrs by Oxford cup assay; conditions: read-out: IZ; in short: as §2
[4] = system: Staphylococcus aureus; test: Antibacterial activity against methicillin-resistant Staphylococcus aureus at 80 ug/ml after 24 hrs by Oxford cup assay; conditions: read-out: IZ; in short: as §2
[5] = system: Escherichia coli; test: Antibacterial activity against Escherichia coli at 320 ug/ml after 24 hrs by Oxford cup assay; conditions: read-out: IZ
In short: (§3)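 Oxford cup diffusion with clinical isolates. Inoculum made in 0.9% saline to a McFarland standard and spread evenly on nutrient agar. Compound solutions, prepared as for the agar dilution test, were added at the stated concentration to Oxford cups set equidistant on the agar surface. Inhibition zones were measured after 24 h at 37 °C.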

[6] = system: Streptococcus agalactiae; test: Antibacterial activity against Streptococcus agalactiae at 80 ug/ml after 24 hrs by Oxford cup assay; conditions: read-out: IZ; in short: as §3
[7] = system: Staphylococcus aureus; test: Antibacterial activity against methicillin-resistant Staphylococcus aureus at 320 ug/ml after 24 hrs by Oxford cup assay; conditions: read-out: IZ; in short: as §2
[8] = system: Staphylococcus aureus; test: Antibacterial activity against methicillin-resistant Staphylococcus aureus after 48 hrs by agar dilution method
In short: (§4)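 Agar dilution per NCCLS: 2-fold serial dilutions incorporated into hot Mueller-Hinton agar. Clinical isolates grown from blood slants, suspended in sterile 0.90% NaCl to about 10⁵–10⁶ cfu/mL, spotted onto plates. Incubation 36.5 °C, 48 h. MIC taken as the lowest concentration giving complete growth inhibition. Run in triplicate at pH 7.40.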

[9] = system: Streptococcus agalactiae; test: Antibacterial activity against Streptococcus agalactiae at 320 ug/ml after 24 hrs by Oxford cup assay; conditions: read-out: IZ; in short: as §3
[10] = system: Staphylococcus aureus; test: Antibacterial activity against methicillin-resistant Staphylococcus aureus at 160 ug/ml after 24 hrs by Oxford cup assay; conditions: read-out: IZ; in short: as §2
[11] = system: Streptococcus agalactiae; test: Antibacterial activity against Streptococcus agalactiae after 48 hrs by agar dilution method; in short: as §1
[12] = system: Escherichia coli; test: Antibacterial activity against Escherichia coli at 160 ug/ml after 24 hrs by Oxford cup assay; conditions: read-out: IZ; in short: as §3
[13] = system: Escherichia coli; test: Antibacterial activity against Escherichia coli at 80 ug/ml after 24 hrs by Oxford cup assay; conditions: read-out: IZ; in short: as §3
[14] = system: Staphylococcus epidermidis; test: Antibacterial activity against methicillin-resistant Staphylococcus epidermidis after 48 hrs by agar dilution method; in short: as §4
[15] = system: Streptococcus agalactiae; test: Antibacterial activity against Streptococcus agalactiae at 160 ug/ml after 24 hrs by Oxford cup assay; conditions: read-out: IZ; in short: as §3
[16] = system: Staphylococcus epidermidis; test: Antibacterial activity against methicillin-resistant Staphylococcus epidermidis at 320 ug/ml after 24 hrs by Oxford cup assay; conditions: read-out: IZ; in short: as §2

**Q.** Which results are given for C=C[C@]1(C)C[C@@H](OC(=O)CSC(C)(C)CNC(=O)c2cc3ccccc3[nH]2)[C@]2(C)[C@H](C)CC[C@]3(CCC(=O)[C@H]32)[C@@H](C)[C@@H]1O?
**A.** MIC [1]: 16 µg/mL (≈ 26.3 µM); zone of inhibition at 80 µg/mL [2]: 10.3 mm; zone of inhibition at 160 µg/mL [3]: 8.84 mm; zone of inhibition at 80 µg/mL [4]: 9.05 mm; zone of inhibition at 320 µg/mL [5]: 10.8 mm; zone of inhibition at 80 µg/mL [6]: 9.31 mm; zone of inhibition at 320 µg/mL [7]: 8.52 mm; MIC [8]: 2 µg/mL (≈ 3.28 µM); zone of inhibition at 320 µg/mL [9]: 9.25 mm; zone of inhibition at 160 µg/mL [10]: 8.77 mm; MIC [11]: 8 µg/mL (≈ 13.1 µM); zone of inhibition at 160 µg/mL [12]: 9.52 mm; zone of inhibition at 80 µg/mL [13]: 8.87 mm; MIC [14]: 16 µg/mL (≈ 26.3 µM); zone of inhibition at 160 µg/mL [15]: 9.62 mm; zone of inhibition at 320 µg/mL [16]: 9 mm

**Q.** Which results are given for C=C[C@]1(C)C[C@@H](OC(=O)CSC(C)(C)CNC(=O)c2ccccc2C)[C@]2(C)[C@H](C)CC[C@]3(CCC(=O)[C@H]32)[C@@H](C)[C@@H]1O?
**A.** MIC [1]: 2 µg/mL (≈ 3.43 µM); zone of inhibition at 80 µg/mL [2]: 10.7 mm; zone of inhibition at 160 µg/mL [3]: 12.9 mm; zone of inhibition at 80 µg/mL [4]: 10.3 mm; zone of inhibition at 320 µg/mL [5]: 15 mm; zone of inhibition at 80 µg/mL [6]: 10 mm; zone of inhibition at 320 µg/mL [7]: 12.3 mm; MIC [8]: 0.25 µg/mL (≈ 0.428 µM); zone of inhibition at 320 µg/mL [9]: 12.4 mm; zone of inhibition at 160 µg/mL [10]: 11.8 mm; MIC [11]: 0.5 µg/mL (≈ 0.856 µM); zone of inhibition at 160 µg/mL [12]: 13.7 mm; zone of inhibition at 80 µg/mL [13]: 12.1 mm; MIC [14]: 16 µg/mL (≈ 27.4 µM); zone of inhibition at 160 µg/mL [15]: 10.9 mm; zone of inhibition at 320 µg/mL [16]: 13.8 mm

**Q.** For C=C[C@]1(C)C[C@@H](OC(=O)CSC(C)(C)CNC(=O)c2ccc(Cl)cc2)[C@]2(C)[C@H](C)CC[C@]3(CCC(=O)[C@H]32)[C@@H](C)[C@@H]1O, which MIC [1] is on record?
**A.** The MIC was 2 µg/mL (≈ 3.31 µM).

**Q.** What about the zone of inhibition at 80 µg/mL [2] of the same molecule?
**A.** The zone of inhibition at 80 µg/mL was 8.72 mm.

**Q.** What about the zone of inhibition at 160 µg/mL [3] of the same molecule?
**A.** Its zone of inhibition at 160 µg/mL is 12.7 mm.

**Q.** And the zone of inhibition at 80 µg/mL [4]?
**A.** Its zone of inhibition at 80 µg/mL is 11.8 mm.

**Q.** What about the zone of inhibition at 320 µg/mL [5] of the same molecule?
**A.** The zone of inhibition at 320 µg/mL was 12.6 mm.

**Q.** What about the zone of inhibition at 80 µg/mL [6] of the same molecule?
**A.** Its zone of inhibition at 80 µg/mL is 10.8 mm.

**Q.** And the zone of inhibition at 320 µg/mL [7]?
**A.** The zone of inhibition at 320 µg/mL was 14.6 mm.

**Q.** What about the MIC [8] of the same molecule?
**A.** The MIC was 1 µg/mL (≈ 1.65 µM).

**Q.** What about the zone of inhibition at 320 µg/mL [9] of the same molecule?
**A.** The zone of inhibition at 320 µg/mL was 14 mm.

**Q.** What about the zone of inhibition at 160 µg/mL [10] of the same molecule?
**A.** The zone of inhibition at 160 µg/mL was 13.8 mm.

**Q.** What about the MIC [11] of the same molecule?
**A.** The MIC was 4 µg/mL (≈ 6.62 µM).

**Q.** And the zone of inhibition at 160 µg/mL [12]?
**A.** The zone of inhibition at 160 µg/mL was 12.9 mm.

**Q.** And the zone of inhibition at 80 µg/mL [13]?
**A.** The zone of inhibition at 80 µg/mL was 11.8 mm.

**Q.** And the MIC [14]?
**A.** Its MIC is 0.5 µg/mL (≈ 0.827 µM).

**Q.** What about the zone of inhibition at 160 µg/mL [15] of the same molecule?
**A.** Its zone of inhibition at 160 µg/mL is 12.1 mm.

**Q.** And the zone of inhibition at 320 µg/mL [16]?
**A.** Its zone of inhibition at 320 µg/mL is 12.4 mm.

**Q.** Which results are given for C=C[C@]1(C)C[C@@H](OC(=O)CSC(C)(C)CNC(=O)c2cccc(OC)c2)[C@]2(C)[C@H](C)CC[C@]3(CCC(=O)[C@H]32)[C@@H](C)[C@@H]1O?
**A.** MIC [1]: 8 µg/mL (≈ 13.3 µM); zone of inhibition at 80 µg/mL [2]: 11.4 mm; zone of inhibition at 160 µg/mL [3]: 11.7 mm; zone of inhibition at 80 µg/mL [4]: 11.8 mm; zone of inhibition at 320 µg/mL [5]: 14.3 mm; zone of inhibition at 80 µg/mL [6]: 12.6 mm; zone of inhibition at 320 µg/mL [7]: 12.8 mm; MIC [8]: 2 µg/mL (≈ 3.33 µM); zone of inhibition at 320 µg/mL [9]: 13.4 mm; zone of inhibition at 160 µg/mL [10]: 13 mm; MIC [11]: 4 µg/mL (≈ 6.67 µM); zone of inhibition at 160 µg/mL [12]: 13.3 mm; zone of inhibition at 80 µg/mL [13]: 12.2 mm; MIC [14]: 32 µg/mL (≈ 53.3 µM); zone of inhibition at 160 µg/mL [15]: 12.4 mm; zone of inhibition at 320 µg/mL [16]: 12.5 mm

**Q.** Which results are given for C=C[C@]1(C)C[C@@H](OC(=O)CSC(C)(C)CNC(=O)c2ccccc2OC)[C@]2(C)[C@H](C)CC[C@]3(CCC(=O)[C@H]32)[C@@H](C)[C@@H]1O?
**A.** MIC [1]: 4 µg/mL (≈ 6.67 µM); zone of inhibition at 80 µg/mL [2]: 10.8 mm; zone of inhibition at 160 µg/mL [3]: 12.5 mm; zone of inhibition at 80 µg/mL [4]: 9.5 mm; zone of inhibition at 320 µg/mL [5]: 17.4 mm; zone of inhibition at 80 µg/mL [6]: 11.8 mm; zone of inhibition at 320 µg/mL [7]: 12.4 mm; MIC [8]: 0.25 µg/mL (≈ 0.417 µM); zone of inhibition at 320 µg/mL [9]: 13.7 mm; zone of inhibition at 160 µg/mL [10]: 12.1 mm; MIC [11]: 2 µg/mL (≈ 3.33 µM); zone of inhibition at 160 µg/mL [12]: 15.5 mm; zone of inhibition at 80 µg/mL [13]: 12.4 mm; MIC [14]: 8 µg/mL (≈ 13.3 µM); zone of inhibition at 160 µg/mL [15]: 13 mm; zone of inhibition at 320 µg/mL [16]: 13.5 mm

**Q.** For C=C[C@]1(C)C[C@@H](OC(=O)CSC(C)(C)CNC(=O)[C@H](N)c2ccccc2)[C@]2(C)[C@H](C)CC[C@]3(CCC(=O)[C@H]32)[C@@H](C)[C@@H]1O, which MIC [1] is on record?
**A.** Its MIC is 8 µg/mL (≈ 13.4 µM).

**Q.** And the zone of inhibition at 80 µg/mL [2]?
**A.** The zone of inhibition at 80 µg/mL was 10.9 mm.

**Q.** What about the zone of inhibition at 160 µg/mL [3] of the same molecule?
**A.** Its zone of inhibition at 160 µg/mL is 10 mm.

**Q.** And the zone of inhibition at 80 µg/mL [4]?
**A.** Its zone of inhibition at 80 µg/mL is 9.41 mm.

**Q.** What about the zone of inhibition at 320 µg/mL [5] of the same molecule?
**A.** Its zone of inhibition at 320 µg/mL is 10.8 mm.

**Q.** And the zone of inhibition at 80 µg/mL [6]?
**A.** Its zone of inhibition at 80 µg/mL is 10.1 mm.

**Q.** What about the zone of inhibition at 320 µg/mL [7] of the same molecule?
**A.** Its zone of inhibition at 320 µg/mL is 10.2 mm.

**Q.** And the MIC [8]?
**A.** The MIC was 2 µg/mL (≈ 3.34 µM).

**Q.** What about the zone of inhibition at 320 µg/mL [9] of the same molecule?
**A.** Its zone of inhibition at 320 µg/mL is 11 mm.

**Q.** What about the zone of inhibition at 160 µg/mL [10] of the same molecule?
**A.** The zone of inhibition at 160 µg/mL was 9.98 mm.

**Q.** And the MIC [11]?
**A.** Its MIC is 16 µg/mL (≈ 26.7 µM).

**Q.** And the zone of inhibition at 160 µg/mL [12]?
**A.** Its zone of inhibition at 160 µg/mL is 11.3 mm.

**Q.** What about the zone of inhibition at 80 µg/mL [13] of the same molecule?
**A.** Its zone of inhibition at 80 µg/mL is 9.2 mm.

**Q.** What about the MIC [14] of the same molecule?
**A.** Its MIC is 16 µg/mL (≈ 26.7 µM).

**Q.** What about the zone of inhibition at 160 µg/mL [15] of the same molecule?
**A.** The zone of inhibition at 160 µg/mL was 10.6 mm.

**Q.** And the zone of inhibition at 320 µg/mL [16]?
**A.** Its zone of inhibition at 320 µg/mL is 10.8 mm.
